{
  "source": "paper PMC5110371",
  "about": "(Nature chemical biology, 2016)",
  "key": {"Enolase [1]": {"target": "Enolase (Homo sapiens, UniProt P09104)", "sequence (P09104 whole entry)": "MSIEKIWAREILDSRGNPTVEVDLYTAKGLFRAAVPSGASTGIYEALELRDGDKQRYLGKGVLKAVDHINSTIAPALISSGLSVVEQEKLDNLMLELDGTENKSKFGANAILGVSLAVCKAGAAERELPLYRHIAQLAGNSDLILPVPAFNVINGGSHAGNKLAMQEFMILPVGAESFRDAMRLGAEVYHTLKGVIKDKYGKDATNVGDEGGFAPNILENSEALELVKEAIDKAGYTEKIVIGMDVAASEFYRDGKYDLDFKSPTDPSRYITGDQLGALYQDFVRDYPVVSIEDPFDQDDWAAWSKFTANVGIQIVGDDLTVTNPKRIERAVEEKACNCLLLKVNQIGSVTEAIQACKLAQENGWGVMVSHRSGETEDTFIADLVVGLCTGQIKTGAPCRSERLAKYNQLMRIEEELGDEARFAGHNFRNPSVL", "assay": "Enolase enzymatic activity in vitro", "type": "biochemical"}, "Enolase [2]": {"target": "Enolase", "assay": "Enolase enzymatic activity in vitro", "type": "biochemical"}, "[3]": {"assay": "Configurational stability in aqueous solution", "type": "physicochemical"}, "[4]": {"test_system": "Gli56 ENO1-deleted glioma cells", "assay": "Proliferation", "type": "cell-based, human", "conditions": "Supplementary Fig. 9", "summary_of_the_method": "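Growth was followed by IncuCyte live-cell confluence imaging every 4 h. Initial seeding was 1.5 × 10^3 cells/well in 96-well plates, with duplicate replicates. Cells were cultured in DMEM with 10% FBS. ENO1-intact cell lines were used as comparators.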"}, "Enolase 2": {"target": "Enolase 2 (Homo sapiens, UniProt P09104)", "sequence (P09104 whole entry)": "as above", "assay": "Cellular thermal shift assay in intact D423 ENO2 glioma cells", "type": "cell-based", "conditions": "100 μM, without inhibitor ~65 °C", "summary_of_the_method": "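D423 glioma cells overexpressing ENO2, grown in DMEM with 10% FBS, treated one day with 100 μM test compound or vehicle. Trypsinized, PBS-washed, resuspended in PBS at 0.5 × 10^6 cells/mL, heated on a 50–90 °C gradient. Lysed with twice the volume of 20 mM Tris-HCl, 1 mM EDTA, 1 mM β-mercaptoethanol pH 7.4, plus one dry-ice freeze-thaw. Soluble ENO2 followed by immunoblotting.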"}, "[5]": {"test_system": "D423 ENO1-rescued glioma cells", "assay": "Proliferation", "type": "cell-based, human", "summary_of_the_method": "(§1)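 Cells were seeded at 2 × 10^3 cells/well in 96-well plates and treated for 2 weeks across a concentration range. Medium was then refreshed, and Hoechst 33342 (total cells) plus YO-PRO-1 (apoptotic cells) were added at 1:1000 final dilution for 2 h at 37 °C. Wells were imaged and quantified by high-content imaging. Conditions were run in duplicate and expressed relative to vehicle.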"}, "[6]": {"target": "Triosephosphate isomerase (Homo sapiens, UniProt P60174)", "sequence (P60174 whole entry)": "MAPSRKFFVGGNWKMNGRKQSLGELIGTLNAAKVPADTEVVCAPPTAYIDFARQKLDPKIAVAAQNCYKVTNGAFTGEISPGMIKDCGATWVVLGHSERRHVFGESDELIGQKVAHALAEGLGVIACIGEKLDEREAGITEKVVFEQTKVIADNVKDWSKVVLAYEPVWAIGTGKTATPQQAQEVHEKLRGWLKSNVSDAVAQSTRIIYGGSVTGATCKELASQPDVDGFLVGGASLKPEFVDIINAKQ", "assay": "Thermal shift assay, internal control Triosephosphate isomerase", "type": "binding", "conditions": "cell lysates", "summary_of_the_method": "(§2)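 Lysates of D423 glioma cells overexpressing ENO1 or ENO2 were made in 20 mM Tris-HCl, 1 mM EDTA, 1 mM β-mercaptoethanol, pH 7.4, homogenised, sonicated and cleared at 20,000 g for 10 min. They were diluted 1:100 in enolase assay buffer (10 mM KCl, 5 mM MgSO4, 100 mM triethanolamine, pH 7.4), given test compound or vehicle, and heated 3 min at 50–90 °C. After 20,000 g spin, supernatant was immunoblotted (anti-vinculin, anti-TPI, both 1:3000).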"}, "[7]": {"test_system": "D423 ENO1-deleted glioma cells", "assay": "Time course of ATP", "type": "cell-based, human"}, "Staphylococcus": {"test_system": "Staphylococcus", "conditions": "cited from earlier work"}, "Salmonella": {"test_system": "Salmonella", "conditions": "cited from earlier work"}, "[8]": {"test_system": "D423 ENO1-deleted glioma cells", "assay": "Cell density", "type": "cell-based, human", "conditions": "72 hours", "summary_of_the_method": "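Cells were seeded at 1 × 10^4 cells/well in 96-well plates and treated the next day. They were then held either under hypoxia (0.1% O2, 5% CO2) or normoxia for 72 h. Cells were fixed in 10% formalin and stained with crystal violet. Dye was extracted with 10% acetic acid and absorbance read at 595 nm.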"}, "ENO2 [9]": {"target": "T1, ENO2 (Homo sapiens, UniProt P09104)", "T1 sequence (P09104 whole entry)": "as the sequence (P09104 whole entry) above", "assay": "Ligand-induced thermal shift assay, lysates of D423 overexpressing ENO2", "type": "binding", "conditions": "1 μM inhibitor, cell lysates", "summary_of_the_method": "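Lysate in 20 mM Tris-HCl, 1 mM EDTA, 1 mM β-mercaptoethanol (pH 7.4), homogenised, sonicated and cleared at 20,000 g for 10 min. Diluted 1:100 in enolase buffer (10 mM KCl, 5 mM MgSO4, 100 mM triethanolamine, pH 7.4). Treated with 1 μM test compound or vehicle, heated at 50–90 °C for 3 min, recentrifuged. ENO2 in supernatant immunoblotted; band intensity plotted versus temperature.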"}, "fungi": {"test_system": "fungi", "conditions": "cited from earlier work"}, "[10]": {"test_system": "D423 ENO1-deleted glioma cells", "assay": "Proliferation", "type": "cell-based, human", "summary_of_the_method": "as §1"}, "E. coli": {"test_system": "E. coli", "conditions": "cited from earlier work"}, "ENO2 [11]": {"target": "T1, ENO2", "assay": "Thermal shift assay, purified recombinant human ENO2", "type": "binding", "conditions": "concentration not stated in the sentence (Supplementary Fig. 6: 1 µM or 25 µM)", "summary_of_the_method": "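Diluted and treated with test compound or vehicle in enolase assay buffer (10 mM KCl, 5 mM MgSO4, 100 mM triethanolamine, pH 7.4). Heated 50–90 °C for 3 min, spun 20,000 g for 10 min, supernatant ENO2 immunoblotted.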"}, "[12]": {"test_system": "D423 ENO1-deleted glioma cells", "assay": "Mass spectrometric determination of 3-PGA and PEP", "type": "cell-based, human", "conditions": "10 μM and 25 μM, 72 hours", "summary_of_the_method": "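D423 ENO1-deleted glioma cells and isogenic ENO1-rescued controls were grown in DMEM with 10% FBS. They were treated with vehicle, 10 μM or 25 μM test compound for 72 h. Polar metabolites were extracted with 80% methanol at −80°C and quantified by mass spectrometry to give the 3-PGA/PEP ratio. Each bar is an independently treated culture; comparisons used unpaired two-tailed t-tests with Bonferroni correction.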"}, "[13]": {"test_system": "D423 ENO1-deleted glioma cells", "assay": "13C-1 glucose isotope tracing", "type": "cell-based, human", "conditions": "10 μM; for conversion of 13C-1 glucose to 13C-3 glycerate: 72 hours", "summary_of_the_method": "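Glucose-free DMEM supplemented with 10 mM 13C-1 glucose; test compound at 10 μM. Media extracted with 80% methanol at −80 °C, centrifuged, lyophilised, redissolved in D2O and analysed by proton-decoupled 13C NMR. Glycerate was read as the peak at 64 ppm, also expressed as a ratio to 13C-3 lactate. Isogenic ENO1-rescued D423 cells served as comparison.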"}, "Vinculin": {"target": "T2, Vinculin (Homo sapiens, UniProt P18206)", "T2 sequence (P18206 1-1066 isoform P18206-2)": "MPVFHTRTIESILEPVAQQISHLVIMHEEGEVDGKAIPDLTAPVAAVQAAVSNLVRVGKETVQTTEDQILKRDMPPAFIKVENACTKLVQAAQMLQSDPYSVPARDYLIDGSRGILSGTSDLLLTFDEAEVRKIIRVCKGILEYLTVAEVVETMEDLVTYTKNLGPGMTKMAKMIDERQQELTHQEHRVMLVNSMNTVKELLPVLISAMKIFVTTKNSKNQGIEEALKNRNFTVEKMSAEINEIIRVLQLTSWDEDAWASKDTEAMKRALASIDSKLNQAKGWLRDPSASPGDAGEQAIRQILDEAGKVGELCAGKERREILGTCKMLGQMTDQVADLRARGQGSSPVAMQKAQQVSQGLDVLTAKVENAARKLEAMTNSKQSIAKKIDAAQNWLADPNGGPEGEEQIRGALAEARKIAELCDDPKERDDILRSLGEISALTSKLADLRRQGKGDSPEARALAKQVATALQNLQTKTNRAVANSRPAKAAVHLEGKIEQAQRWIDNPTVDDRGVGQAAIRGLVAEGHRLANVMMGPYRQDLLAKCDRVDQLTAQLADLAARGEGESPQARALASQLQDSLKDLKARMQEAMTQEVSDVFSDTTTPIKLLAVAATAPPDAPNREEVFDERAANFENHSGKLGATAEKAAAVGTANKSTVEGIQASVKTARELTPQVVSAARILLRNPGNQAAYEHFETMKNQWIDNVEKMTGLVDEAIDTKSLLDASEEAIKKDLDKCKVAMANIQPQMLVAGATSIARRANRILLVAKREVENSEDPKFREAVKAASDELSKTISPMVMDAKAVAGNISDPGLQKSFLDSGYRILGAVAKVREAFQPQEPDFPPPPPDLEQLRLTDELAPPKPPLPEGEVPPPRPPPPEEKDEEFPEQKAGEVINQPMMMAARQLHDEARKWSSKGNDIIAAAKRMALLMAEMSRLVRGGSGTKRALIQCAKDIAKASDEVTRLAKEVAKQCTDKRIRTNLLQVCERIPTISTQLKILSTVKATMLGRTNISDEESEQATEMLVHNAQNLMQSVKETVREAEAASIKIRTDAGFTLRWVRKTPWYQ", "assay": "Thermal shift assay, internal control Vinculin", "type": "binding", "conditions": "cell lysates", "summary_of_the_method": "as §2"}, "ENO1-intact glioma cells": {"test_system": "ENO1-intact glioma cells", "assay": "Toxicity to ENO1-intact cells", "type": "cell-based, human", "conditions": "10 μM, four days"}, "[14]": {"conditions": "2 weeks, YO-PRO-1 positive cells"}},
  "data": [
    {"smiles": "O=C1C(P(=O)(O)O)CCN1O", "note": "(stereo not drawn) [deoxy-SF2312, 1-hydroxy-2-oxopyrrolidin-3-ylphosphonic acid]", "values": [
      {"measurement": "kinetics with respect to substrate 2-PGA", "setting": "Enolase [1]; ENO2 (Fig. 1d)", "result": "clear competitive kinetics"},
      {"measurement": "IC50", "setting": "Enolase [2]; read-out: IC50 as an enolase inhibitor", "result": "~2", "unit": "µM"}
    ]},
    {"smiles": "O=C1C(P(=O)(O)O)CC(O)N1O", "note": "(stereo not drawn) [SF2312, (1,5-dihydroxy-2-oxopyrrolidin-3-yl)phosphonic acid]", "values": [
      {"measurement": "stability of stereocenters", "setting": "[3]", "result": "both stereocenters underwent spontaneous epimerization"},
      {"measurement": "toxicity against Gli56 versus ENO1-intact cell lines", "setting": "[4]", "result": "selective toxicity"},
      {"measurement": "shift of the thermal melting curve of ENO2 in intact glioma cells", "setting": "Enolase 2", "result": "~ 15 °C"},
      {"measurement": "concentration inhibiting proliferation", "setting": "[5]; 2 weeks treatment course, ectopically re-expressing ENO1", "result": "above 200 μM"},
      {"measurement": "concentration at which induction of cell death is seen", "setting": "[5]; [14]", "result": 400, "unit": "µM"},
      {"measurement": "effect on thermal stability of Triosephosphate isomerase", "setting": "[6]", "result": "Neither PhAH nor SF2312 affected the thermal stability"},
      {"measurement": "time after initiation of treatment at which declines in ATP occurred", "setting": "[7]", "result": 8, "unit": "h"},
      {"measurement": "antibiotic activity", "setting": "Staphylococcus", "result": "strong activity"},
      {"measurement": "antibiotic activity", "setting": "Salmonella", "result": "strong activity"},
      {"measurement": "concentrations at which cells were essentially eradicated", "setting": "[8]; hypoxia (0.1% O2)", "result": "> 6.25", "unit": "µM"},
      {"measurement": "eradication of cells", "setting": "[8]; normoxia, 100 μM inhibitor", "result": "no eradication was observed"},
      {"measurement": "kinetics with respect to substrate 2-PGA", "setting": "Enolase [1]; ENO2, at IC50", "result": "non-competitive kinetics"},
      {"measurement": "kinetics with respect to substrate 2-PGA", "setting": "Enolase [1]; ENO2, at higher concentrations of inhibitor", "result": "competitive kinetics"},
      {"measurement": "type of inhibitor (on/off rate)", "setting": "Enolase [2]; order of addition of inhibitor and substrate", "result": "slow-on/slow-off inhibitor"},
      {"measurement": "shift in the thermal denaturation of ENO2", "setting": "ENO2 [9]", "result": "~ 9.5 °C"},
      {"measurement": "melting temperature (Tm) of ENO2", "setting": "ENO2 [9]; without inhibitor ~63 °C", "result": "~ 72.5 °C"},
      {"measurement": "antibiotic activity", "setting": "fungi", "result": "no activity"},
      {"measurement": "concentration inhibiting proliferation", "setting": "[10]; 2 weeks treatment course", "result": "low μM range"},
      {"measurement": "concentration at which induction of cell death starts", "setting": "[10]; [14]", "result": 12.5, "unit": "µM"},
      {"measurement": "antibiotic activity", "setting": "E. coli", "result": "weak activity"},
      {"measurement": "stabilization of recombinant human ENO2 (shift of thermal denaturation curve)", "setting": "ENO2 [11]", "result": "~ 12 °C"},
      {"measurement": "ratio of 3-PGA/PEP", "setting": "[12]", "result": "dramatic increase"},
      {"measurement": "conversion of 13C-1 glucose to 13C-3 glycerate", "setting": "[13]", "result": "dramatically increases"},
      {"measurement": "glucose consumption and lactate production in media", "setting": "[13]; four days, 13C-1 glucose, D423 and Gli56 ENO1 deleted cells", "result": "profound inhibition of glucose consumption"},
      {"measurement": "effect on thermal stability of Vinculin", "setting": "Vinculin", "result": "Neither PhAH nor SF2312 affected the thermal stability"},
      {"measurement": "toxicity", "setting": "ENO1-intact glioma cells", "result": "non-toxic"}
    ]},
    {"smiles": "O=C(CP(=O)(O)O)NO", "note": "[PhAH, Phosphonoacetohydroxamate, reference compound]", "values": [
      {"measurement": "toxicity against Gli56 versus ENO1-intact cell lines", "setting": "[4]", "result": "selective toxicity"},
      {"measurement": "shift of the thermal melting curve of ENO2 in intact glioma cells", "setting": "Enolase 2", "result": "~ 6 °C"},
      {"measurement": "effect on thermal stability of Triosephosphate isomerase", "setting": "[6]", "result": "Neither PhAH nor SF2312 affected the thermal stability"},
      {"measurement": "concentration at which potentiation of toxicity by hypoxia is evident", "setting": "[8]; hypoxia vs normoxia", "result": 200, "unit": "µM"},
      {"measurement": "shift in the thermal denaturation of ENO2", "setting": "ENO2 [9]", "result": "~ 6 °C"},
      {"measurement": "stabilization of recombinant human ENO2 (shift of thermal denaturation curve)", "setting": "ENO2 [11]", "result": "~ 6 °C"},
      {"measurement": "conversion of 13C-1 glucose to 13C-3 glycerate", "setting": "[13]", "result": "to a lesser extent"},
      {"measurement": "effect on thermal stability of Vinculin", "setting": "Vinculin", "result": "Neither PhAH nor SF2312 affected the thermal stability"}
    ]}
  ]
}
